Test [1] addresses T1, SOX11-DNA interaction (Homo sapiens, UniProt P35716).
T1 sequence (P35716 49-117 limits assumed): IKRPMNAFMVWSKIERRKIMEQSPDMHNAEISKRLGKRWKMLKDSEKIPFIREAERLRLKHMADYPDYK
Kind of test: Fluorescence anisotropy. The class given is biochemical. The conditions noted are these: 20 μM of compound. In a few lines:
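Fluorescence anisotropy read at fluorescein excitation/emission wavelengths to follow SOX11–DNA binding in the presence of test compound. Unlabeled DNA served as the competitive positive control. Read-out: percent inhibition of DNA binding.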

Test [2] deals with MCL cell lines. Kind of test: Activity in MCL cell lines. The test is classed as cell-based, human.
Test [3] has as its system MCL patients. The conditions noted are these: cited from earlier work; for duration of response: MCL patients.
Test [4] has as its system DNA (topoisomerase I relaxation of supercoiled plasmid DNA). Kind of test: Topoisomerase-based DNA unwinding assay. The test is classed as biochemical. The following applies: 20 μM.
The test system of test [5] is pBTK in JeKo-1, Z-138, Mino and JVM-2. Nature of the test: PhosphoFlow pBTK-Y223, all four MCL cell lines. The class given is cell-based, human. The following applies: 24 hours; 1 μM and 10 μM Ibrutinib (Figure 5B).
For test [6], the system named is SOX11 DBD. The conditions noted are these: cited from earlier work.
Test [7] deals with T2, (His)6-SOX11-DBD (Homo sapiens, UniProt P35716).
T2 sequence (P35716 49-117 limits assumed): T1 sequence (P35716 49-117 limits assumed)
Kind of test: Surface plasmon resonance binding to immobilized SOX11-DBD. The conditions noted are these: 25 °C. On the technique in general: In SPR one partner is held on a chip, and binding of the other changes the refractive index at the surface.

A value given as a limit tells only on which side of the number the result lay.

With `Cc1cc2nc3c(=O)[nH]c(=O)nc-3n(C[C@H](O)[C@H](O)[C@H](O)COP(=O)(O)OP(=O)(O)OC[C@H]3O[C@@H](n4cnc5c(N)ncnc54)[C@H](O)[C@@H]3O)c2cc1C` [Flavitan], in test [1], the “inhibition of DNA binding” value is over 50%. Further, the “activity in MCL cell lines” value in test [2] is “inactivity in MCL cell lines”.
Consider `C=CC(=O)N1CCC[C@@H](n2nc(-c3ccc(Oc4ccccc4)cc3)c3c(N)ncnc32)C1` [Ibrutinib], for which the duration of response in test [3] is 17.5 months. The overall response rate in test [3] (relapsed MCL patients) is recorded as 60%. Besides, in test [4], the “direct DNA binding / interference with DNA unwinding activity of topoisomerase I” value is recorded as “do not directly bind DNA”. In test [5], the “pBTK level in all four cell lines” value is listed as “reduced pBTK level in all four cell lines”.
Turning to `O=C(O)c1c(O)cccc1CCc1ccc2ccccc2c1` [Sm4], the “concentration inhibiting SOX11 DBD” value in test [6] was “sub-millimolar concentrations”. In test [7], the “binding affinity to SOX11-DBD (SPR)” value is on record as “displayed expected affinities”.
Regarding `CC1(C)CCC(CN2CCN(c3ccc(C(=O)NS(=O)(=O)c4ccc(NCC5CCOCC5)c([N+](=O)[O-])c4)c(Oc4cnc5[nH]ccc5c4)c3)CC2)=C(c2ccc(Cl)cc2)C1` [Venetoclax], the duration of response in test [3] was 14 months.
